Data reported in ChEMBL document CHEMBL1125865, “Synthesis, antibacterial activities, and pharmacological properties of enantiomers of temafloxacin hydrochloride” (J Med Chem, 1991).
Values after ≈ are worked out from the molar mass of the structure shown.

How the values were obtained:
Rattus norvegicus [1] = experiment: Effect on the spontaneous locomotor activity of rats at 0-15 min upon ip administration of the compounds at a dose of 15 mg/kg; assay type: functional; conditions: route intraperitoneal
In short: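 Rats were dosed ip; methylcellulose served as vehicle, and treatments were assigned randomly. Thirty minutes after dosing, each rat was placed in its own circular activity chamber. Activity was counted as photocell beam interruptions and recorded at 15 and 60 min after the test started. Values are mean counts ± SEM.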

Rattus norvegicus [2] = experiment: Effect on the spontaneous locomotor activity of rats at 0-15 min upon ip administration of the compounds at a dose of 1 mg/kg; assay type: functional; conditions: route intraperitoneal
In short: (§1)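 Rats were given test agent or methylcellulose vehicle (ip or po, per line), with treatments in random order. 30 min after dosing, each rat went into an individual circular activity chamber. Locomotion was counted as photocell-beam interruptions, recorded at 15 and 60 min from test start and reported as mean counts ± SEM.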

Rattus norvegicus [3] = experiment: Effect on the spontaneous locomotor activity of rats at 0-15 min upon po administration of the compounds at a dose of 30 mg/kg; assay type: functional; in short: as §1
Escherichia coli [4] = experiment: The in vitro antibacterial activity as minimum inhibitory concentration against Escherichia coli Juhl; assay type: functional
In short: (§2)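 Agar dilution in BHI agar. Organisms were grown overnight in BHI broth at 36 °C. Two-fold dilutions gave test concentrations from 200 to 0.005 μg/mL. Plates were inoculated with ~10^4 organisms and incubated 18 h at 36 °C. MIC was the lowest concentration with no visible growth.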

Micrococcus luteus [5] = experiment: The in vitro antibacterial activity as minimum inhibitory concentration against Micrococcus luteus ATCC 9341; assay type: functional; in short: as §2
Streptococcus pneumoniae [6] = experiment: Median dose against Streptococcus pneumoniae 6303 in mouse after peroral administration at a dose of 100xLD50 in TEST 1.; assay type: functional; conditions: po
In short: (§3)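 CF-1 female mice (~20 g) were infected ip with 0.5 mL of an 18-h BHI broth culture diluted in 5% (w/v) hog gastric mucin to the stated multiple of LD50. The HCl salt was dissolved in distilled water and given sc or po, with the total dose split equally at 1 and 5 h post-infection. Groups of 10 mice received at least three dose levels; ten infected mice were left untreated. Deaths were recorded daily for 6 days. ED50 came from day-6 cumulative mortality using the trimmed logit method.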

Enterococcus faecium = experiment: The in vitro antibacterial activity as minimum inhibitory concentration against Enterococcus faecium ATCC 8043; assay type: functional; in short: as §2
Escherichia coli [7] = experiment: The in vitro antibacterial activity as minimum inhibitory concentration against Escherichia coli SS; assay type: functional; in short: as §2
[8] = test system: Staphylococcus epidermidis; experiment: The in vitro antibacterial activity as minimum inhibitory concentration against Staphylococcus epidermidis 3519; assay type: functional
In short: (§4)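 Agar dilution: organisms grown overnight in BHI broth at 36 °C. Two-fold dilutions of a 2000 μg/mL stock were made in BHI agar, giving 200 to 0.005 μg/mL final. Plates were inoculated with about 10^4 organisms and incubated 18 h at 36 °C. MIC is the lowest concentration with no visible growth.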

[9] = Compound was tested for its water solubility in water.; assay type: ADME; conditions: read-out: S
In short: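 Solubility measured by adding excess drug to a fixed volume of distilled water at ambient temperature.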

Streptococcus pyogenes [10] = experiment: The in vitro antibacterial activity as minimum inhibitory concentration against Streptococcus pyogenes 930 Const; assay type: functional; in short: as §4
Streptococcus pyogenes [11] = experiment: The in vitro antibacterial activity as minimum inhibitory concentration against Streptococcus pyogenes EES61; assay type: functional; in short: as §4
Pseudomonas aeruginosa [12] = experiment: The in vitro antibacterial activity as minimum inhibitory concentration against Pseudomonas aeruginosa K799/WT; assay type: functional; in short: as §2
Escherichia coli [13] = experiment: Median dose against Escherichia coli Juhl cumulative mortalities in mouse after peroral administration at a dose of 100xLD50 in TEST 1.; assay type: functional; conditions: po
In short: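 Female CF-1 mice (~20 g) were challenged ip with 0.5 mL of 18-h BHI culture diluted in 5% hog gastric mucin to 100× LD50 (LD50 by Reed–Muench). Oral doses in distilled water were split equally at 1 and 5 h post-infection, with ≥3 dose levels and 10 mice each, plus untreated controls. ED50 was derived from day-6 cumulative mortality by trimmed logit.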

Klebsiella aerogenes = experiment: The in vitro antibacterial activity as minimum inhibitory concentration against Enterobacter aerogenes ATCC 13048; assay type: functional; in short: as §2
Micrococcus luteus [14] = experiment: The in vitro antibacterial activity as minimum inhibitory concentration against Micrococcus luteus ATCC 4698; assay type: functional; in short: as §2
Escherichia coli [15] = experiment: The in vitro antibacterial activity as minimum inhibitory concentration against Escherichia coli H-560; assay type: functional; in short: as §2
Pseudomonas aeruginosa [16] = experiment: The in vitro antibacterial activity as minimum inhibitory concentration against Pseudomonas aeruginosa A5007; assay type: functional; in short: as §2
Staphylococcus aureus [17] = experiment: The in vitro antibacterial activity as minimum inhibitory concentration against Staphylococcus aureus CMX 553; assay type: functional; in short: as §4
Burkholderia cepacia = experiment: The in vitro antibacterial activity as minimum inhibitory concentration against Pseudomonas cepacia 2961; assay type: functional; in short: as §2
Staphylococcus aureus [18] = experiment: The in vitro antibacterial activity as minimum inhibitory concentration against Staphylococcus aureus 45; assay type: functional; in short: as §2
Pseudomonas aeruginosa [19] = experiment: Median dose against Pseudomonas aeruginosa A5007 in mouse after peroral administration at a dose of 100xLD50 in TEST 1.; assay type: functional; conditions: po; in short: as §3
Acinetobacter = experiment: The in vitro antibacterial activity as minimum inhibitory concentration against Acinetobacter sp. CMX 669; assay type: functional; in short: as §2
Streptococcus equinus = experiment: The in vitro antibacterial activity as minimum inhibitory concentration against Streptococcus bovis A5169; assay type: functional; in short: as §4
Pseudomonas aeruginosa [20] = experiment: Median dose against Pseudomonas aeruginosa A5007 in mouse after subcutaneous administration at a dose of 100xLD50 in TEST 1.; assay type: functional; conditions: sc; in short: as §3
Escherichia coli [21] = experiment: Median dose against Escherichia coli Juhl in mouse after subcutaneous administration at a dose of 100xLD50 in TEST 1.; assay type: functional; conditions: sc; in short: as §3
[22] = Partition coefficient in octanol/water at pH 7.5 buffer.; assay type: physicochemical
Staphylococcus aureus [23] = experiment: The in vitro antibacterial activity as minimum inhibitory concentration against Staphylococcus aureus 45 RAR2; assay type: functional; in short: as §2
Escherichia coli [24] = experiment: The in vitro antibacterial activity as minimum inhibitory concentration against Escherichia coli DC-2; assay type: functional; in short: as §2
Staphylococcus aureus [25] = experiment: Median dose against Staphylococcus aureus NCTC 10649 in mouse after peroral administration at a dose of 100xLD50 in TEST 2.; assay type: functional; conditions: po; in short: as §3
Staphylococcus aureus [26] = experiment: Median dose against Staphylococcus aureus NCTC 10649 in mouse after peroral administration at a dose of 100xLD50 in TEST 1.; assay type: functional; conditions: po; in short: as §3
Escherichia coli [27] = experiment: The in vitro antibacterial activity as minimum inhibitory concentration against Escherichia coli KNK437; assay type: functional; in short: as §2
Escherichia coli [28] = experiment: Median dose against Escherichia coli Juhl in mouse after subcutaneous administration at a dose of 100xLD50 in TEST 2.; assay type: functional; conditions: sc; in short: as §3
Staphylococcus aureus [29] = experiment: The in vitro antibacterial activity as minimum inhibitory concentration against Staphylococcus aureus A5177; assay type: functional; in short: as §4
Staphylococcus aureus [30] = experiment: The in vitro antibacterial activity as minimum inhibitory concentration against Staphylococcus aureus ATCC 6538P; assay type: functional; in short: as §4
Streptococcus pneumoniae [31] = experiment: Median dose against Streptococcus pneumoniae 6303 in mouse after subcutaneous administration at a dose of 100xLD50 in TEST 1.; assay type: functional; conditions: sc; in short: as §3
Streptococcus agalactiae = experiment: The in vitro antibacterial activity as minimum inhibitory concentration against Streptococcus agalactiae CMX 508; assay type: functional; in short: as §4
Streptococcus pyogenes [32] = experiment: The in vitro antibacterial activity as minimum inhibitory concentration against Streptococcus pyogenes 2548 INDUC; assay type: functional; in short: as §4
[33] = Compound was tested for its water solubility at pH 7.5; assay type: physicochemical; conditions: aqueous, pH 7.5, pH 7.5
In short: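 Solubility measured by adding excess drug to a fixed volume of 0.05 M pH 7.5 potassium phosphate buffer at ambient temperature.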

Pseudomonas aeruginosa [34] = experiment: The in vitro antibacterial activity as minimum inhibitory concentration against Pseudomonas aeruginosa BMH10; assay type: functional; in short: as §2
Escherichia coli [35] = experiment: Median dose against Escherichia coli Juhl in mouse after peroral administration at a dose of 100xLD50 in TEST 2.; assay type: functional; conditions: po; in short: as §3
Pseudomonas aeruginosa [36] = experiment: Median dose against Pseudomonas aeruginosa A5007 in mouse after peroral administration at a dose of 100xLD50 in TEST 2.; assay type: functional; conditions: po; in short: as §3
Pseudomonas aeruginosa [37] = experiment: Median dose against Pseudomonas aeruginosa A5007 in mouse after subcutaneous administration at a dose of 100xLD50 in TEST 2.; assay type: functional; conditions: sc; in short: as §3
Klebsiella pneumoniae = experiment: The in vitro antibacterial activity as minimum inhibitory concentration against Klebsiella pneumoniae ATCC 8045; assay type: functional; in short: as §2
Providencia stuartii = experiment: The in vitro antibacterial activity as minimum inhibitory concentration against Providencia stuartii CMX 640; assay type: functional; in short: as §2
Staphylococcus aureus [38] = experiment: Median dose against Staphylococcus aureus NCTC 10649 in mouse after subcutaneous administration at a dose of 100xLD50 in TEST 2.; assay type: functional; conditions: sc; in short: as §3
Pseudomonas aeruginosa [39] = experiment: The in vitro antibacterial activity as minimum inhibitory concentration against Pseudomonas aeruginosa K799/61; assay type: functional; in short: as §2
Staphylococcus aureus [40] = experiment: Median dose against Staphylococcus aureus NCTC 10649 in mouse after subcutaneous administration at a dose of 100xLD50 in TEST 1.; assay type: functional; conditions: sc; in short: as §3

**Q.** Which Mean activity counts (Rattus norvegicus [1]) does the source give for `CN(C)CCCN1c2ccccc2Sc2ccc(Cl)cc21` [CHLORPROMAZINE] here?
**A.** The Mean activity counts was 31.

**Q.** For `CN[C@@H](C)Cc1ccccc1` [METHAMPHETAMINE], which Mean activity counts (Rattus norvegicus [2]) is on record?
**A.** The Mean activity counts was 1462.

**Q.** Which Mean activity counts (Rattus norvegicus [3]) does the source give for `CCn1cc(C(=O)O)c(=O)c2cc3c(cc21)OCO3` [OXOLINIC ACID] here?
**A.** The Mean activity counts was 972.

**Q.** Which results are given for `CC1CN(c2cc3c(cc2F)c(=O)c(C(=O)O)cn3-c2ccc(F)cc2F)CCN1` (stereo not drawn) [TEMAFLOXACIN]?
**A.** MIC (Escherichia coli [4]): 0.05 µg/mL (≈ 0.12 µM); MIC (Micrococcus luteus [5]): 3.1 µg/mL (≈ 7.43 µM); ED50 (Streptococcus pneumoniae [6]): 10.2 mg/kg; MIC (Enterococcus faecium): 0.78 µg/mL (≈ 1.87 µM); MIC (Escherichia coli [7]): 0.005 µg/mL (≈ 0.012 µM); MIC [8]: 0.2 µg/mL (≈ 0.479 µM); solubility [9]: 6500 µg/mL (≈ 15600 µM); MIC (Streptococcus pyogenes [10]): 0.78 µg/mL (≈ 1.87 µM); MIC (Streptococcus pyogenes [11]): 0.39 µg/mL (≈ 0.934 µM); MIC (Pseudomonas aeruginosa [12]): 0.39 µg/mL (≈ 0.934 µM); ED50 (Escherichia coli [13]): 3.7 mg/kg; MIC (Klebsiella aerogenes): 0.1 µg/mL (≈ 0.24 µM); MIC (Micrococcus luteus [14]): 1.56 µg/mL (≈ 3.74 µM); MIC (Escherichia coli [15]): 0.05 µg/mL (≈ 0.12 µM); MIC (Pseudomonas aeruginosa [16]): 0.39 µg/mL (≈ 0.934 µM); MIC (Staphylococcus aureus [17]): 0.2 µg/mL (≈ 0.479 µM); MIC (Burkholderia cepacia): 12.5 µg/mL (≈ 29.9 µM); MIC (Staphylococcus aureus [18]): 0.2 µg/mL (≈ 0.479 µM); ED50 (Pseudomonas aeruginosa [19]): 26.6 mg/kg; MIC (Acinetobacter): 0.1 µg/mL (≈ 0.24 µM); MIC (Streptococcus equinus): 1.56 µg/mL (≈ 3.74 µM); ED50 (Pseudomonas aeruginosa [20]): 10.3 mg/kg; ED50 (Escherichia coli [21]): 0.5 mg/kg; logD [22]: -0.29; MIC (Staphylococcus aureus [23]): 0.39 µg/mL (≈ 0.934 µM); MIC (Escherichia coli [24]): 0.39 µg/mL (≈ 0.934 µM); ED50 (Staphylococcus aureus [25]): 3.2 mg/kg; ED50 (Staphylococcus aureus [26]): 6 mg/kg; MIC (Escherichia coli [27]): 0.39 µg/mL (≈ 0.934 µM); ED50 (Escherichia coli [28]): 0.6 mg/kg; MIC (Staphylococcus aureus [29]): 0.2 µg/mL (≈ 0.479 µM); MIC (Staphylococcus aureus [30]): 0.1 µg/mL (≈ 0.24 µM); ED50 (Streptococcus pneumoniae [31]): 6.2 mg/kg; MIC (Streptococcus agalactiae): 0.78 µg/mL (≈ 1.87 µM); MIC (Streptococcus pyogenes [32]): 0.39 µg/mL (≈ 0.934 µM); solubility [33]: 670 µg/mL (≈ 1610 µM); MIC (Pseudomonas aeruginosa [34]): 0.39 µg/mL (≈ 0.934 µM); ED50 (Escherichia coli [35]): 5 mg/kg; ED50 (Pseudomonas aeruginosa [36]): 26.6 mg/kg; ED50 (Pseudomonas aeruginosa [37]): 12.5 mg/kg; MIC (Klebsiella pneumoniae): 0.05 µg/mL (≈ 0.12 µM); MIC (Providencia stuartii): 3.1 µg/mL (≈ 7.43 µM); ED50 (Staphylococcus aureus [38]): 1.3 mg/kg; MIC (Pseudomonas aeruginosa [39]): 0.05 µg/mL (≈ 0.12 µM); ED50 (Staphylococcus aureus [40]): 1.5 mg/kg
